Compound activity deposited in PubChem BioAssay by NMMLSC.
In the library only some 2.3% were active in any assay of this set; here they are far more common.
MEKK2 WT-MEK5: modulators of MEK5 binding to wildtype MEKK2, primary screen, biochemical, multiplex bead flow cytometry, Alexa488-MEK5; Mitogen-activated protein kinase kinase kinase 2 (Homo sapiens), Q9Y2U5; Alexa488-MEK5 binding to MEKK2 WT; actives lie on both sides; binding response (% of control), % at 10 µM; actives 1.1% (n = 290,000); AID 1531, 2009; in the data active means binding response below about 67% or above about 130%
ABCG2 block: ABCG2 efflux pump inhibitors, primary screen, multiplex with ABCB1, IgMXP3 cells, flow cytometry | actives 0.1% (n = 190,000) | JC-1 efflux | Broad substrate specificity ATP-binding cassette transporter ABCG2 (Homo sapiens), Q9UNQ0 | inhibition, % at 6.6 µM;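 active means inhibition above 80%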;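 further: 0% = DMSO and 100% = nicardipine control wells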
Target sequence (Q9UNQ0 whole entry, looked up): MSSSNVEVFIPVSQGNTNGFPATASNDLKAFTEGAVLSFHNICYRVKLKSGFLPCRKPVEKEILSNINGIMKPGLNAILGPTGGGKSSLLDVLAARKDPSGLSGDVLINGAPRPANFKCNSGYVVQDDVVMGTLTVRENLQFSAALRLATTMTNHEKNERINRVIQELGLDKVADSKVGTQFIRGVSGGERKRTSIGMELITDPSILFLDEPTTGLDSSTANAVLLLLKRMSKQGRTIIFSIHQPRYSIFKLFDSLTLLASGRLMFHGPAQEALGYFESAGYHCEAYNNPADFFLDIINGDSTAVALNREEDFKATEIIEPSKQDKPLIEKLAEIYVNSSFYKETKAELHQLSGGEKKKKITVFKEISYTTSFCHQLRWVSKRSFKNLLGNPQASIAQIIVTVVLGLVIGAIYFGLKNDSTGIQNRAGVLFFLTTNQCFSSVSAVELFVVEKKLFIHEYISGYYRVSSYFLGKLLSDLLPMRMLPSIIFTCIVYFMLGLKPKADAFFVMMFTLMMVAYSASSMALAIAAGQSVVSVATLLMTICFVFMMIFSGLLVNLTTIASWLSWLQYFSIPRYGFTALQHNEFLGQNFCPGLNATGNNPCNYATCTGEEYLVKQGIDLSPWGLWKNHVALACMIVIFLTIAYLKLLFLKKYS
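Times: 10 min at 25 °C | Test system: Two drug-resistant human cell lines, ABCG2 and ABCB1 | Quantity: 3 million cells/mL final, two lines in 1:1 ratio | Signal: Flow cytometry, 530 nm JC-1 signal | Dosing: Compound at 6.6 µM | Controls: Nicardipine and DMSO wells | Reagent: JC-1 as fluorescent efflux pump substrate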
MEKK2mut PB1 HTS: MEK5 binding signal on mutant MEKK2 PB1, primary screen, biochemical, multiplex bead flow cytometry, Alexa488-MEK5; Alexa488-MEK5 binding to MEKK2 mutant; percent response, % at 10 µM; actives 0.35% (n = 290,000); AID 1530, 2009; in the data active means percent response above about 24%, passing the limit was not always enough
MEKK3 PB1 HTS: modulators of MEKK3-MEK5 PB1 binding, primary screen, biochemical, wildtype MEKK3, multiplex bead flow cytometry, Alexa488-MEK5; actives 1.4% (n = 290,000); binding response (% of control), % at 10 µM; bead-based flow cytometry, Alexa488-MEK5 binding to MEKK3; actives lie on both sides; 0 = blocked by unlabeled MEK5, 100 = vehicle; AID 1529, 2009; Mitogen-activated protein kinase kinase kinase 3 (Homo sapiens), Q99759;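 active means binding response more than 3 SD above or below the average of its plate-row segment, actives on both sides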;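 further: Alexa488 bead fluorescence after subtracting the streptavidin-only scavenger bead signal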
ABCB1 inh: ABCB1 efflux pump inhibitors, primary screen, cell-based, multiplex, flow cytometry, ABCG2 counter-screen; ATP-dependent translocase ABCB1 (Homo sapiens), P08183; CCRF-Adr cells, JC-1 efflux; inhibition, % at 6.6 µM; actives 0.067% (n = 190,000); AID 1326, 2008; in the data active means inhibition above about 40%;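 further: 0% = vehicle and 100% = reference inhibitor; higher value means more JC-1 retained so stronger ABCB1 efflux block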
MEKK2wt confirm: modulators of MEK5 binding to wildtype MEKK2, confirmation, biochemical, single concentration, multiplex bead flow cytometry; shares compounds with MEKK3 PB1 HTS; Alexa488-MEK5 binding to MEKK2 WT; actives lie on both sides; binding response (% of control), % at 10 µM; actives 2.4% (n = 5,900); in the data active means binding response below about 16% or above about 210%; inactive means in between
MEKK2mut confirm: mutant MEKK2 PB1-MEK5 binding signal retest – biochemical, single concentration, multiplex bead flow cytometry, confirmation; actives 2% (n = 5,900); shares compounds with MEKK3 PB1 HTS; Alexa488-MEK5 binding to MEKK2 mutant; percent response, % at 10 µM; in the data active means percent response mostly above about 71%, no sharp cut-off; inactive means mostly below about 38%;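 further: higher means compound restores mutant binding toward wildtype level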
MEKK3 confirm: MEKK3 wild-type PB1 binding to MEK5, inhibitors, confirmation, biochemical, bead multiplex flow cytometry, single concentration, wildtype. binding response (% of control), % at 10 µM. actives 1.8% (n = 5,900). Alexa488-MEK5 binding to MEKK3; stronger effect = lower value. shares compounds with MEKK3 PB1 HTS. AID 1894, 2009;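 active means binding response below 72% of control, or above a set upper limit, though filed actives all read lower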;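 further: 100% = DMSO only wells and 0% = binding blocked by excess unlabeled MEK5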
Active calls of the source: *; . = no result given; [ ] = another dose, or the depositor's remark.

SMILES | MEKK2 WT-MEK5 | ABCG2 block | MEKK2mut PB1 HTS | MEKK3 PB1 HTS | ABCB1 inh | MEKK2wt confirm | MEKK2mut confirm | MEKK3 confirm
COc1ccc(-c2csc(N(CCCN(C)C)C(=O)c3ccccc3C)n2)cc1 | 143* | . | 16 | 107 | . | 149 | 23 | 107
Cc1nc(Cl)c(C(=O)NC(=O)NCc2ccccc2)c(C)c1Cl | 107 | 2 | 1 | 142* | 1 | 97 | -6 | 100
CCc1cc2cc(C)cc(C)c2nc1Cl | 123 | 1 | 5 | 138* | 0 | 95 | -28 | 98
COCCN1CCn2c(nc3cc(NC(=O)c4cccs4)ccc32)C1 | 110 | . | 7 | 116 | . | . | . | .
Cc1cccc(-c2ccc(NC(=O)C3CCN(CC4CC4)CC3)cc2)c1 | 159* | . | 35* | 121 | . | 134 | 28 | 102
O=C1CC(c2ccccc2)CC(O)=C1C=NCCCN1CCOCC1 (configuration not stated) | 89 | 6 | -11 | 81*[inhibitor] | 0 | 100 | -7 | 103
CC1(C)Cc2c(c(N3CCOCC3)nc3sc(-c4ccc(C(=O)O)o4)c(N)c23)CO1 | -5.0* | -2 | 62* | 80 | -1 | 89 | -2 | 93
NC(=O)c1oc2ccccc2c1NC(=O)CN1CCCCC1 | 111 | 7 | 9 | 106 | 1 | . | . | .
COC(=O)C(C)N(C#N)c1nc(NC(C)C)nc(SC)n1 (configuration not stated) | 105 | 5 | 10 | 104 | 1 | . | . | .
Cc1cc(C)c(NC(=O)CN2C(=O)CC(C)S(=O)(=O)c3ccccc32)c(C)c1 (configuration not stated) | 105 | . | 0 | 103 | . | . | . | .
O=S1(=O)CC(O)C(NCc2ccco2)C1 (configuration not stated) | 81 | -7 | -4 | 75*[inhibitor] | 1 | 102 | 3 | 106
OCCNc1nc(Nc2ccc(Br)cc2)nc2ccccc12 | 146* | 0 | 28 | 108 | 0 | 132 | 36 | 104
O=C(COc1ccc(Br)cc1)Nc1ccccc1C(=O)N1CCOCC1 | 106 | . | 5 | 101 | . | . | . | .
O=C(O)c1cc2[nH]c3c(c2cc1Cl)CCCC3 | 103 | . | 9 | 107 | . | . | . | .
CN(CC(=O)NCc1ccc(F)cc1)S(=O)(=O)c1cccc2nsnc12 | 97 | 5 | -5 | 98 | 1 | . | . | .
Cc1ccc(S(=O)(=O)N(CC(=O)N/N=C/c2ccco2)c2cc(Cl)cc(Cl)c2)cc1 | 104 | 5 | 0 | 128* | 1 | 96 | -8 | 105
COC(=O)c1cc(NC(=O)c2cccc(C(F)(F)F)c2)c(=O)oc1C | 103 | 12 | 1 | 110 | 1 | . | . | .
CCOc1ccc(CCNC(=O)c2cccs2)cc1OCC | 102 | . | 1 | 104 | . | . | . | .
N=c1n(CCN2CCCCC2)c2ccccc2n1CC(O)c1ccc(Cl)c(Cl)c1 (configuration not stated) | 142* | 3 | 14 | 110 | 0 | 153 | 18 | 103
COc1ccc(-c2cn3ccccc3n2)cc1[N+](=O)[O-] | 98 | 31 | -2 | 97 | 1 | . | . | .
Cc1cccc(N2CCc3c2nc2ccc(Br)cc2c3N)c1 | 96 | 0 | 18 | 124* | 0 | 121 | 22 | 111
Nc1ccc(OCCCc2c(N)nc(N)nc2N)cc1 | 110 | . | 8 | 82*[inhibitor] | . | 120 | 13 | 95
COc1ccc(NC2CCCN(C(=O)c3ccc4[nH]c(C)c(C)c4c3)C2)cc1 (configuration not stated) | 98 | . | 3 | 103 | . | . | . | .
O=C(NCc1cc([N+](=O)[O-])ccc1O)c1cc(-c2ccncc2)nc2ccccc12 | 111 | . | 12 | 106 | . | . | . | .
CN1CCN(C2=Cc3ccccc3Sc3cc(F)c(Cl)cc32)CC1 | 134* | -2 | 10 | 99 | 0 | 163 | 30 | 103
SMILES | MEKK2 WT-MEK5 | ABCG2 block | MEKK2mut PB1 HTS | MEKK3 PB1 HTS | ABCB1 inh | MEKK2wt confirm | MEKK2mut confirm | MEKK3 confirm
O=C(c1cccc(N2C(=O)C3C4C=CC(C4)C3C2=O)c1)N1CCN(c2ccccc2F)CC1 (configuration not stated) | 103 | . | 0 | 101 | . | . | . | .
CCN(CC)CCOC(=O)c1ccc(N/C=C(/C#N)c2nc(-c3ccc(OC)c(OC)c3)cs2)cc1 | 94 | . | -1 | 29*[inhibitor] | . | 53 | -45 | 15*
C/C(=C/C(=O)N1CCc2ccccc21)C(=O)O | 117 | 6 | 4 | 145* | 0 | 98 | 2 | 101
COc1cccc(N(CC(=O)N2CCCC2)S(C)(=O)=O)c1 | 102 | . | 7 | 101 | . | . | . | .
CCn1c(=N)n(CC(=O)c2ccc(Cl)c(Cl)c2)c2ccccc21 | 125 | . | 14 | 109 | . | . | . | .
O=C1/C(=C/c2ccc([N+](=O)[O-])cc2)C=C(c2ccccc2)N1c1ccccc1 | 83 | 2 | -4 | 90 | 1 | . | . | .
CCOc1c(Br)cc(CNCc2cccs2)cc1OC | 100 | 8 | 26 | 99 | 2 | . | . | .
CCOc1ccc(/C=c2\sc3nc(-c4ccco4)nn3c2=O)cc1OCC | 105 | 1 | 13 | 105 | 0 | . | . | .
O=C(/C=C/c1c(F)cccc1Cl)N1CCc2ccccc2C1 | 101 | . | 2 | 102 | . | . | . | .
O=C(O)/C=C/c1coc2ccc(F)cc2c1=O | 99 | -1 | 0 | 72*[inhibitor] | -1 | 106 | 12 | 106
Cc1oc(-c2ccccc2)cc1C(=O)Nc1ccccc1 | 111 | 13 | 11 | 113 | 1 | . | . | .
CC1(C)NC(=O)N(CCOc2ccc([N+](=O)[O-])cc2)C1=O | 49 | -3 | -40 | 42*[inhibitor] | 0 | 97 | 0 | 100
NC(=O)COC(=O)c1ccccc1OCc1ccccc1 | 96 | 2 | -10 | 103 | 0 | . | . | .
